Reference: publication PMC3968794 (Bioorganic & medicinal chemistry, 2013)
pIC50: −log10 of the molar value. Read-outs that look alike come from different tables or passages of the source.

Key:
[1] = tested on: tubulin; assay: Inhibition of tubulin assembly; type: biochemical; details: read-out: Inhibition of tubulin polymerization IC50; cell-free assay, tubulin purified from calf brain
Procedure, shortened: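 Calf-brain tubulin; test compound mixtures held on ice 15 min, then GTP added from a 2.5 mM stock. Samples equilibrated at 0 °C for 8 min in the spectrophotometer, then read at 350 nm every 30 s for 3800 s. Temperature program: 0 °C for 100 s, 38 °C for 120 s, 31 °C until 2600 s, then 0 °C to the end.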

[2] = tested on: tubulin; details: read-out: Inhibition of tubulin polymerization IC50; cell-free assay; ref [61]; cited from earlier work
[3] = tested on: SK-OV-3, NCI-H460 and DU-145 human cancer cell lines; assay: SRB cytotoxicity assay, three human cancer cell lines stated together; type: cell-based
Procedure, shortened: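 Sulforhodamine B growth-inhibition assay (NCI standard method). Cells were grown in RPMI1640 with 5% fetal bovine serum and 1% gentamicin, then plated and incubated 24 h. Serial dilutions of test compound were added, with 48 h exposure. Cells were fixed with trichloroacetic acid, stained with SRB, and read by optical density. GI50 (concentration halving net protein increase) was calculated from OD data.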

COc1cc2c(c(OC)c1O)CCCC=C2c1cc(OC)c(OC)c(OC)c1 [Compound 38, 1,3-Dimethoxy-2-hydroxy-5-(3′,4′,5′-trimethoxyphenyl)-benzocyclohept-5-ene]
pIC50 [1]: < 4.40

COc1ccc(/C=C\c2cc(OC)c(OC)c(OC)c2)cc1OP(=O)(O)O [CA4P, combretastatin A-4P]
pIC50 [2]: < 4.40

COc1ccc2c(c1O)CCCC=C2c1cc(OC)c(OC)c(OC)c1 [Compound 39, 1-Hydroxy-2-methoxy-5-(3′,4′,5′-trimethoxyphenyl)-benzocyclohept-5-ene]
GI50 ([3]; Homo sapiens, read-out: GI50 (cytotoxicity)): < 0.0001 µM

COc1cc(C2=CCCCc3ccccc32)cc(OC)c1OC [Compound 41, 5-(3,4,5-trimethoxyphenyl)-benzocyclohept-5-ene]
pIC50 [1]: < 4.40

COc1cc(C2=CCCCc3c2cc(OC)c(OC)c3O)cc(OC)c1OC [Compound 43, 1-Hydroxy-2,3-dimethoxy-5-(3′,4′,5′-trimethoxyphenyl)-benzocyclohept-5-ene]
pIC50 [1]: < 4.40

COc1ccc(C2=CCCCc3c2ccc(OC)c3OC)cc1OC [Compound 35, 1,2-Dimethoxy-5-(3,4-dimethoxyphenyl)-benzocyclohept-5-ene]
pIC50 [1]: < 4.40

COc1cc(C2=CCCCc3c2ccc(OC)c3OP(=O)(O)O)cc(OC)c1OC [Compound 44, Disodium 2-Methoxy-5-(3′,4′,5′-trimethoxyphenyl)-benzocyclohept-5-ene-1-phosphate]
pIC50 [1]: < 4.40

COc1ccc2c(c1NC(=O)[C@@H](N)CO)CCCC=C2c1cc(OC)c(OC)c(OC)c1.Cl [Compound 48, 1-(L-ser)amido-5-(3′,4′,5′-trimethoxyphenyl)-2-methoxy-benzocyclohept-5-ene hydrochloride]
Cytotoxicity (in words) ([3]; three human cancer cell lines): inactive in terms of cytotoxicity
